Results from ChEMBL document CHEMBL1139810, “Novel anti-infection agents: small-molecule inhibitors of bacterial transcription factors” (Bioorg Med Chem Lett, 2007).

What was measured:
Escherichia coli [1] = assay: Inhibition of Escherichia coli SoxS binding to DNA at 25 ug/mL
Escherichia coli [2] = assay: Inhibition of Escherichia coli SoxS binding to DNA at 50 ug/mL
[3] = biological target: T1, HTH-type transcriptional regulator ExsA (Pseudomonas aeruginosa (strain ATCC 15692 / PAO1 / 1C / PRS 101 / LMG12228), UniProt P26993); assay: Inhibition of Pseudomonas aeruginosa ExsA binding to DNA
T1 sequence (P26993 whole entry): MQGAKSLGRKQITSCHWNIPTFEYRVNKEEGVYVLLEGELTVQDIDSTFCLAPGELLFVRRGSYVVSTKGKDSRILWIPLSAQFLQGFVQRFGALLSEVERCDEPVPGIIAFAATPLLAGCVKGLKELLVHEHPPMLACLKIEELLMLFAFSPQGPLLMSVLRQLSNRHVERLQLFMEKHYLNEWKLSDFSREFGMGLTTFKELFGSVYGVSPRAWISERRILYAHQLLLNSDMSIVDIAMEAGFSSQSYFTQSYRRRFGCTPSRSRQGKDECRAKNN

Escherichia coli [4] = assay: Reduction of colony formation in urinary tract infection mouse model assessed per gram of kidney at 10 mg/kg, ip; assay type: functional; settings: route intraperitoneal
[5] = Inhibition of Escherichia coli SoxS binding to DNA
Escherichia coli [6] = assay: Antimicrobial activity against antibiotic-susceptible Escherichia coli ML308-225; assay type: functional
[7] = Inhibition of Salmonella Typhimurium Rma binding to DNA; parameters: species or system Salmonella enterica subsp. enterica serovar Typhimurium
Escherichia coli [8] = assay: Inhibition of Escherichia coli Rob binding to DNA; assay type: functional, organism-based
[9] = Inhibition of Escherichia coli MarA binding to DNA
How it was run: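 Binding of the 6-His-tagged Mar protein (20 nM) to biotinylated double-stranded target DNA (2 nM) was measured with test compound on streptavidin-coated wells. After washing, retained protein was read by luminescence, and inhibition appeared as signal loss. Selected compounds were also incubated with DNA and run on agarose gels to check whether they altered DNA structure.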

[10] = Inhibition of Proteus mirabilis PqrA binding to DNA
Staphylococcus aureus = assay: Antimicrobial activity against antibiotic-susceptible Staphylococcus aureus RN450; assay type: functional

SMILES | inhibition (Escherichia coli [2]) [%] | other results
CC(=O)Nc1ccc(-c2nc3ccc([N+](=O)[O-])cc3n2O)cc1 | 100 | inhibition (Escherichia coli [1]): 58%
CN(C)c1ccc(C(=O)Nc2ccc(-c3nc4ccc([N+](=O)[O-])cc4n3O)cc2)cc1 |  | IC50 [3]: 1900 nM; CFU (Escherichia coli [4]): 0.5; IC50 [5]: 820 nM; MIC (Escherichia coli [6]): > 64 µg/mL; IC50 [7]: 1800 nM; IC50 (Escherichia coli [8]): 1300 nM; IC50 [9]: 1200 nM; IC50 [10]: 1400 nM; MIC (Staphylococcus aureus): > 64 µg/mL
CCOC(=O)COn1c(-c2ccccc2)nc2ccc([N+](=O)[O-])cc21 | 0 | 
O=C(Nc1ccc(-c2nc3ccc([N+](=O)[O-])cc3n2O)cc1)c1ccc(F)cc1 |  | IC50 [3]: 4000 nM; IC50 [5]: 2800 nM; MIC (Escherichia coli [6]): > 64 µg/mL; IC50 [7]: 4900 nM; IC50 (Escherichia coli [8]): 4700 nM; MIC (Staphylococcus aureus): > 64 µg/mL
CC(=O)c1ccc2nc(-c3ccccc3)n(O)c2c1 | 37 | 
COc1ccc2nc(-c3ccccc3)n(O)c2c1 | 0 | 
On1c(-c2ccccc2)nc2ccccc21 | 0 | 
On1c(-c2ccccc2)nc2ccc(F)cc21 | 26 | 
CS(=O)(=O)c1ccc2nc(-c3ccccc3)n(O)c2c1 | 35 | 
CCCOn1c(-c2ccccc2)nc2ccc([N+](=O)[O-])cc21 | 0 | 
O=[N+]([O-])c1ccc2nc(-c3ccccc3)n(O)c2c1 | 38 | 
O=C(NCc1ccc(-c2nc3ccc([N+](=O)[O-])cc3n2O)cc1)c1ccccc1 | 44 | 
COc1ccc(-c2nc3ccc([N+](=O)[O-])cc3n2O)cc1 | 12 | 
N#CCOn1c(-c2ccccc2)nc2ccc([N+](=O)[O-])cc21 | 12 | 
On1c(-c2ccccc2)nc2ccc(C(F)(F)F)cc21 | 26 | 
CN(C)c1ccc2nc(-c3ccccc3)n(O)c2c1 | 28 | 
O=C(Nc1ccc(-c2nc3ccc([N+](=O)[O-])cc3n2O)cc1)c1ccccc1 | 100 | inhibition (Escherichia coli [1]): 100%; IC50 [5]: 17000 nM; MIC (Escherichia coli [6]): > 64 µg/mL; MIC (Staphylococcus aureus): > 64 µg/mL
COn1c(-c2ccccc2)nc2ccc([N+](=O)[O-])cc21 | 17 | 
O=[N+]([O-])c1ccc2nc(-c3ccc(Oc4ccccc4)cc3)n(O)c2c1 | 14 | 
O=C(O)c1ccc2nc(-c3ccccc3)n(O)c2c1 | 12 | 

SMILES | inhibition (Escherichia coli [2]) [%] | other results
O=C(O)CCOn1c(-c2ccccc2)nc2ccc([N+](=O)[O-])cc21 | 0 | 
CC(C)(C)c1ccc2nc(-c3ccccc3)n(O)c2c1 | 0 | 
Cc1ccc(C(=O)Nc2ccc(-c3nc4ccc([N+](=O)[O-])cc4n3O)cc2)cc1 |  | IC50 [5]: 10000 nM; MIC (Escherichia coli [6]): > 64 µg/mL; MIC (Staphylococcus aureus): > 64 µg/mL
NCCOn1c(-c2ccccc2)nc2ccc([N+](=O)[O-])cc21 | 0 | 
Nc1ccc(-c2nc3ccc([N+](=O)[O-])cc3n2O)cc1 | 80 | 
COc1ccc(C(=O)Nc2ccc(-c3nc4ccc([N+](=O)[O-])cc4n3O)cc2)cc1 |  | CFU (Escherichia coli [4]): 1; IC50 [5]: 2500 nM; MIC (Escherichia coli [6]): > 64 µg/mL; MIC (Staphylococcus aureus): > 64 µg/mL
CC(=O)Nc1ccccc1-c1nc2ccc([N+](=O)[O-])cc2n1O | 31 | 
Nc1ccccc1-c1nc2ccc([N+](=O)[O-])cc2n1O | 2 | 
CC(=O)Nc1cccc(-c2nc3ccc([N+](=O)[O-])cc3n2O)c1 | 32 | 
NC(=O)c1ccc2nc(-c3ccccc3)n(O)c2c1 | 14 | 
O=[N+]([O-])c1ccc2nc(-c3ccc(Br)cc3)n(O)c2c1 | 26 | 
C/C(=N/O)c1ccc2nc(-c3ccccc3)n(O)c2c1 | 38 | 
CN(C)c1cccc(-c2nc3ccc([N+](=O)[O-])cc3n2O)c1 | 30 | 
Nc1cccc(-c2nc3ccc([N+](=O)[O-])cc3n2O)c1 | 60 | 
O=[N+]([O-])c1ccc2nc(-c3ccc(O)cc3)n(O)c2c1 | 35 | 
O=C(Nc1ccc(-c2nc3ccc([N+](=O)[O-])cc3n2O)cc1)c1cccc(Cl)c1 |  | IC50 [5]: 3400 nM; MIC (Escherichia coli [6]): > 64 µg/mL; MIC (Staphylococcus aureus): > 64 µg/mL
O=C(O)COn1c(-c2ccccc2)nc2ccc([N+](=O)[O-])cc21 | 14 | 
O=[N+]([O-])c1ccc2nc(-c3ccccc3)n(OCCO)c2c1 | 0 | 
CN(C)c1ccc(-c2nc3ccc([N+](=O)[O-])cc3n2O)cc1 | 75 | 
N#Cc1ccc2nc(-c3ccccc3)n(O)c2c1 | 30 | 
